According to ChEMBL document CHEMBL5107962, “Covalent sortase A inhibitor ML346 prevents Staphylococcus aureus infection of Galleria mellonella” (RSC Med Chem, 2022):

Legend:
[1] = Selectivity ratio of Ki for irreversible inhibition of recombinant Staphylococcus aureus sortase A deltaN24 expressed in Escherichia coli BL21(DE3) cells to Ki for irreversible inhibition of recombinant Streptococcus pyogenes sortase A deltaN81 expressed in Escherichia coli BL21(DE3) cells
[2] = Irreversible inhibition of recombinant Streptococcus pyogenes sortase A deltaN81 expressed in Escherichia coli BL21(DE3) cells using Abz-LPATG-Dnp as substrate preincubated for 20 mins followed by substrate addition and measured every 1 min for 15 mins by FRET-based assay
[3] = biological target: T1, Sortase A (Staphylococcus aureus, UniProt Q9S446); experiment: Irreversible inhibition of recombinant Staphylococcus aureus sortase A deltaN24 expressed in Escherichia coli BL21(DE3) cells using Abz-LPATG-Dnp as substrate preincubated for 60 mins followed by substrate addition and measured every 1 min for 15 mins by FRET-based assay
Method in brief: (§1)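 SaSrtAΔN24 preincubated with compound for 10, 20, 40 or 60 min before FRET IC50 determination with Abz-LPATG-Dnp in Tris pH 7.5, NaCl, CaCl2 buffer.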

[4] = biological target: T1, Sortase A; experiment: Irreversible inhibition of recombinant Staphylococcus aureus sortase A deltaN24 expressed in Escherichia coli BL21(DE3) cells using Abz-LPATG-Dnp as substrate preincubated for 40 mins followed by substrate addition and measured every 1 min for 15 mins by FRET-based assay; method in brief: as §1
[5] = system: Streptococcus pyogenes; experiment: Irreversible inhibition of recombinant Streptococcus pyogenes sortase A deltaN81 expressed in Escherichia coli BL21(DE3) cells using Abz-LPATG-Dnp as substrate assessed as maximum inactivation rate constant preincubated for 60 mins followed by substrate addition and measured every 1 min for 15 mins by fluorescence intensity based assay; details: time 75.0 min
Method in brief: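 Variable inhibitor concentrations incubated with SaSrtAΔN24 or SpSrtAΔN81 for different times, followed by FRET enzyme kinetics with Abz-LPATG-Dnp. kobs fitted as kinact × [I]/(KI + [I]) to give kinact and KI.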

[6] = system: Escherichia coli; experiment: Antibacterial activity against Escherichia coli AB1157 assessed as inhibition of bacterial growth incubated for 16 to 18 hrs; assay type: functional; details: time 16-18 hrs
Method in brief: (§2)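 Broth microdilution: S. aureus in TSB, E. coli in LB. Overnight cultures diluted 1:1000, grown at 37 °C to A600 0.6, then diluted 1:400 into two-fold compound dilutions. Incubated 16–18 h at 37 °C without shaking. MIC taken as the lowest concentration with no visible growth. Two independent experiments.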

[7] = system: Staphylococcus aureus; experiment: Antibacterial activity against Staphylococcus aureus USA300 assessed as inhibition of bacterial growth incubated for 16 to 18 hrs; assay type: functional; details: time 16-18 hrs; method in brief: as §2

`COc1ccc(/C=C/C=C2C(=O)NC(=O)NC2=O)cc1` showed a Ratio [1] of 4, an IC50 [2] of 2300 nM and an IC50 [3] of 300 nM. It also gave an IC50 [4] of 400 nM, a Kinact [5] of 0.044 min⁻¹ and an MIC [6] of over 512 µg/mL. For the same compound, the MIC [7] was over 512 µg/mL.
